HER2 expr 66K: inhibitors of Her2 protein expression, primary screen, SKBR-3 cells, AlphaScreen, 66K library; Receptor tyrosine-protein kinase erbB-2 (Homo sapiens), P04626; SKBR-3 HER2 protein level, 18-24 h; stronger effect = lower value; HER2 level % of control, % at 10 µM; hit rate 0.69% among 65,000;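 active = HER2 level under 5% of the carrier-only control; inconclusive = no clear call, values can overlap the other calls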;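 note: lower value means stronger loss of Her2 protein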
M1 agonist: M1 muscarinic receptor agonists, primary screen, CHO-M1 cells, Fluo-4 calcium, agonist mode; Fluo-4 calcium fluorescence; stronger effect = higher value; B-score at 10 µM; hit rate 3% among 64,000; AID 626, 2007;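 active = fluorescence rise, raw or as B-score row- and column-corrected plate score, outside the 99.7% band of its plate's samples, either direction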
JNK3 inh: JNK3 kinase activity inhibitors, primary screen, biochemical, human, purified enzyme; Mitogen-activated protein kinase 10 (Homo sapiens), P53779; HTS; inhibition, % at 8 µM; hit rate 0.61% among 60,000; AID 746, 2007; in the data active = inhibition above about 17%
BAP1 inh: inhibitors of BAP1 deubiquitinase, primary screen, biochemical, Ub-AMC fluorescence, kinetic | recombinant BAP1, Ub-AMC hydrolysis fluorescence kinetic; stronger effect = lower value | calls only at 20 µM | hit rate 0.48% among 72,000 | AID 436, 2006;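 active = activity remaining at or below 50% of control, provided the compound also passes the data quality filters; inactive = the rest, including low values that fail the filters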
HEK293 NFkB inh: inhibitors of PMA/ionomycin-induced NF-kB reporter, primary screen, antigen receptor NF-kB inhibitor project, cell-based, HEK-293 luciferase reporter, luminescence; HEK-293 NF-kB luciferase reporter; inhibition, % at 3 µM; hit rate 0.21% among 62,000; AID 465, 2006;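 active = inhibition above the mean of all tested compounds plus 3 SD, cut at about 40% in these data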
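Reagent: PMA plus ionomycin mix as NF-kB-activating stimulus. Assay system: NF-kB luciferase reporter HEK-293 cells. Technique: luminescence from luciferase substrate reagent. Incubation: 1 h compound pre-incubation, 16 h PMA/ionomycin at 37 °C. Benchmarks: DMSO only as uninhibited control, 10 µM reference inhibitor as full inhibition. Repeats: tested once.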
M1 antagonist: antagonists of rat M1 muscarinic receptor | Muscarinic acetylcholine receptor M1 (Rattus norvegicus), P08482 | CHO-M1 cells, Fluo-4 calcium, ACh EC80 antagonist mode; stronger effect = lower value | B-score at 10 µM | hit rate 3.4% among 64,000;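 active = calcium fluorescence response, raw or row-and-column corrected B-score, differing from the plate sample mean either way at a set confidence level, mostly lower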
Target sequence (P08482 whole entry, looked up): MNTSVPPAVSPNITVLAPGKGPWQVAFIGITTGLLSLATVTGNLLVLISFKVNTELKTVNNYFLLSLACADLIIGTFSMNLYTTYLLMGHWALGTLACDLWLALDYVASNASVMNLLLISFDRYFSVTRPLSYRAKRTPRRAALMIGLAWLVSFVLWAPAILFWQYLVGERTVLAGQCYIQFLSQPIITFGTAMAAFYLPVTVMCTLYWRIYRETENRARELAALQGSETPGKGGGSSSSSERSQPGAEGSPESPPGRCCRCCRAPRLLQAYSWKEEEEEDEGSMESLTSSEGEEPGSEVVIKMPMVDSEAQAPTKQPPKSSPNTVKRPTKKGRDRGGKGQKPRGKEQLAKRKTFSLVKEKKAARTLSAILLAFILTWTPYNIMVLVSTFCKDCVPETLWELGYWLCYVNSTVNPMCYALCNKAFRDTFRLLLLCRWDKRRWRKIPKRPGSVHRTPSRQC
M1 ag confirm: rat M1 muscarinic receptor agonists, confirmation, CHO-M1 cells, Fluo-4 calcium, duplicate retest. hit rate 19% among 1,700. shares compounds with M1 agonist. fluorescence change (max-min) at 10 µM. Fluo-4 calcium fluorescence, agonist mode; actives lie on both sides;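 active = fluorescence change differs from the solvent-only DMSO control mean at a set confidence level in both duplicate runs; inconclusive = differs from solvent-only control mean in just one of two runs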;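 note: an EC20 dose of acetylcholine follows compound addition during the same imaging run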
M4 agonist ctr: agonist activity at rat M4 receptor, confirmation, counter-screen for M1 allosteric modulator project, cell-based, agonist mode | shares compounds with M1 agonist | CHO M4/Gqi5 cells, Fluo-4 calcium fluorescence; actives lie on both sides | fluorescence change (max-min) at 10 µM | hit rate 9% among 1,700;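 active = fluorescence change differing from the plate's solvent-only control wells at 99.7% confidence in both duplicates, whether higher or lower; inconclusive = differs from solvent controls in only one of two duplicates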
Hits are given with their value; i = inactive; ? = inconclusive; nt = no result shown. Shown are actives, neighbours in structure and some others; about 6.6% of the full set was active somewhere.

SMILES	HER2 expr 66K	M1 agonist	JNK3 inh	BAP1 inh	HEK293 NFkB inh	M1 antagonist	M1 ag confirm	M4 agonist ctr
COc1ccc(CCn2c(-c3ccco3)nc3nc4ccccc4nc32)cc1	i	3.5	i	i	i	i	i	i
O=C(Nc1ccc(O)cc1)c1cc2n(n1)C(C(F)(F)F)CC(c1ccco1)N2 (configuration not stated)	i	-2.3	i	i	i	i	i	i
CC(=O)c1sc(NC(=O)C2(F)C(F)(F)C(F)(F)C(F)(F)C(F)(F)C2(F)F)nc1C	i	9.2	i	i	90	i	i	?
CCn1c(=O)cc(SCC(=O)N2CCCCC2)c2ccccc21	i	i	nt	i	i	i	nt	nt
COc1ccc2[nH]c(=O)c(CN(CC3CCCO3)C(=O)Nc3ccc(F)cc3)cc2c1 (configuration not stated)	i	11.2	i	i	i	-4.29	i	i
O=C(c1cccs1)N1CCC(c2ccccc2)C1 (configuration not stated)	i	i	i	i	i	i	nt	nt
Cc1cccc(-c2nc(CSCC(=O)N3CCN(c4ccccn4)CC3)c(C)o2)c1	i	3.8	i	i	i	-3.7	i	?
Cc1ccc(-c2nc3cc(N)ccc3o2)cc1	i	2.41	i	i	i	i	i	i
CCOC(=O)c1sc2nc(N3CCOCC3)c3c(c2c1N)CCC3	i	2	i	i	i	i	?	i
CCn1c(C(C)NC(=O)c2cccs2)nc2ccccc21 (configuration not stated)	i	i	i	i	i	i	nt	nt
Cc1cc(C(=O)CSc2nnc(-c3ccco3)o2)c(C)n1-c1ccc2c(c1)OCCO2	i	12	i	nt	i	i	?	i
Cn1c(C(=O)NCC2CCCO2)cc2c(=O)n(C)c3ccccc3c21 (configuration not stated)	i	i	i	i	i	i	nt	nt
COc1ccc2c(c1OC)C(=O)N1c3ccccc3C(=O)N(c3ccccc3)C21 (configuration not stated)	i	13	i	i	nt	i	?	i
COc1ccc(N2CCN(C(=O)CSc3ncccc3-c3nc4ccccc4[nH]3)CC2)cc1	i	i	i	i	i	i	nt	nt
CCOc1ccc(S(=O)(=O)N(C)CCO)cc1-c1nc2c(C(C)(C)C)nn(C)c2c(=O)[nH]1	i	5.63	i	i	nt	i	i	i
O=[N+]([O-])c1ccc(Cl)c(S(=O)(=O)Nc2ccc(O)c(Sc3nc4ccccc4s3)c2)c1	nt	nt	nt	i	nt	nt	nt	nt
Cc1ccc(N(Cc2ccc(C(=O)NC(C)c3ccccc3)cc2)S(C)(=O)=O)cc1C (configuration not stated)	nt	nt	nt	i	nt	nt	nt	nt
Cc1ccc(S(=O)(=O)c2cc3c(=O)n4ccccc4nc3n(C)c2=N)cc1	i	5.1	i	nt	nt	i	i	?
CCc1nnc(NC(=O)CCC(=O)N2CCN(CCOc3ccc(C)cc3)CC2)s1	i	5.1	i	i	i	i	i	i
CC(=Nc1ccc(O)cc1)c1sc2ccccc2c1O	i	36	i	i	i	i	i	i
COc1ccc(C(C)=O)c(Oc2nc(CN3CCOCC3)nc3scc(-c4cccs4)c23)c1	i	45	i	i	i	i	i	i
CCOC(=O)COc1ccc(S(=O)(=O)NCc2cccnc2)cc1	i	i	i	i	i	i	nt	nt
CCCCCn1c(C(C)NC(=O)CCC)nc2ccccc21 (configuration not stated)	i	i	i	i	i	i	nt	nt
CCOC(=O)c1ccc(NC(=O)c2ccc(C)c(S(=O)(=O)N3CCOCC3)c2)cc1	nt	16	nt	nt	nt	-3.1	i	i
CCOC(=O)c1ccc(NC(=O)C2CC2)cc1	i	i	i	i	i	i	nt	nt
SMILES	HER2 expr 66K	M1 agonist	JNK3 inh	BAP1 inh	HEK293 NFkB inh	M1 antagonist	M1 ag confirm	M4 agonist ctr
CCCN1CCN(CCCNC(=O)Cn2nc(-c3ccc(Cl)cc3)ccc2=O)CC1	i	i	i	i	i	i	nt	nt
COc1ccc(C2C(C(C)=O)=C(C)N=c3s/c(=C/c4ccc5c(c4)OCO5)c(=O)n32)cc1 (configuration not stated)	nt	3.85	nt	i	i	i	i	i
Cc1nn(CC(=O)N(C)C)c(=O)c2ccccc12	i	4.2	i	i	i	i	i	i
O=C(CNc1ccc(Oc2ccccc2)cc1)N1CCOCC1	i	2.8	i	i	i	i	?	?
CC(=O)c1c(C)[nH]c(C(=O)OCc2nnc(-c3ccccc3)o2)c1C	i	2.8	i	i	i	i	?	-70
COC(=O)c1ccc(C(=O)OC)c(NC(=O)CN2CCN(c3ccccc3)CC2)c1	i	i	i	nt	i	i	nt	nt
C=CCOC(=O)C(C#N)c1nc2ccccc2nc1N1CCCC1 (configuration not stated)	i	i	i	i	i	i	nt	nt
CC(=O)Nc1ccc(N2C(=O)c3ccc([N+](=O)[O-])cc3C2=O)cc1	nt	nt	nt	i	nt	nt	nt	nt
CCN(CC)C(=O)CSc1nnc(-c2cccnc2)n1CCc1ccccc1	i	8.29	i	i	i	i	i	i
O=C1c2ccccc2N2C(=O)c3ccccc3C2N1Cc1ccco1 (configuration not stated)	i	5.3	nt	nt	i	i	i	i
CCOC(=O)c1cc(-c2ccc(/C=N\n3cnnc3)o2)ccc1Cl	i	4.9	i	i	i	i	-27	i
Cc1cc(-n2c(C)cc(C(=O)CSc3ncnc4ccccc34)c2C)no1	i	7	nt	nt	40	i	i	?
Cc1c(OC(=O)CNC(=O)OC(C)(C)C)ccc2c3c(c(=O)oc12)CCC3	i	2.4	i	i	i	i	i	i
O=C(c1cc2ccccc2oc1=O)N(Cc1ccc2c(c1)OCO2)Cc1ccco1	i	5	i	i	i	i	i	?
Cn1c(C(=O)N2CCCC(C(=O)NCCCc3ccccc3)C2)cc2sccc21 (configuration not stated)	i	i	i	i	i	i	nt	nt
CC(=O)N1CCc2cc(S(=O)(=O)Nc3cccc(C(F)(F)F)c3)ccc21	i	5.07	nt	i	i	i	i	i
O=C(Cc1ccc([N+](=O)[O-])cc1)Nc1ccc(Cl)c([N+](=O)[O-])c1	nt	nt	nt	i	nt	nt	nt	nt
COc1ccc(Br)cc1C(=O)Nc1cccc(NC(=O)c2ccco2)c1	i	i	i	i	i	i	nt	nt
